# In ChEMBL document CHEMBL3399983, “Synthesis and biological activity of novel mono-indole and mono-benzofuran inhibitors of bacterial transcription initiation complex formation” (Bioorg Med Chem, 2015):
# Active and inactive are the calls of the source. No cut-off for these calls is given here.
# Experiments:
# [1] = tested on: Bacillus subtilis; assay: Growth inhibition of Bacillus subtilis 168 assessed as effect on exponential phase of bacterial growth at 200 uM incubated for 16 hrs; format: functional; settings: Bacillus subtilis, 168, 16 h; read-out: GI
# [2] = tested on: Escherichia coli; assay: Growth inhibition of Escherichia coli DH5[alpha] at 200 uM incubated for 16 hrs; format: functional; settings: for inhibition of growth at 200 µM: read-out: GI
# Outline: (§1)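 E. coli DH5α grown at 37 °C in LB with shaking to OD600 0.6–0.7, then added to wells holding compound diluted from a 50 mM DMSO stock. Plates shaken at 37 °C, with OD600 read every 10 min over 16 h against an LB blank. Growth inhibition expressed as % of the no-inhibitor control.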
# [3] = Inhibition of interaction of RNA polymerase beta' subunit CH-region and region 2.2 of RNA polymerase sigma factor RpoD/RNA polymerase sigma factor sigA (unknown origin) at 15 uM […] followed by incubation at room temperature for 1 hr by ELISA method
# [4] = tested on: Bacillus subtilis; assay: Growth inhibition of Bacillus subtilis 168 at 200 uM incubated for 16 hrs; format: functional; settings: for inhibition of growth at 200 µM: Bacillus subtilis, 168, 16 h, read-out: GI
# [5] = tested on: Escherichia coli; assay: Growth inhibition of Escherichia coli DH5[alpha] assessed as effect on exponential phase of bacterial growth at 200 uM incubated for 16 hrs; format: functional; settings: read-out: GI; outline: as §1
# [6] = tested on: Escherichia coli; assay: Growth inhibition of Escherichia coli DH5[alpha] incubated for 16 hrs; format: functional; outline: as §1
# [7] = Inhibition of interaction of RNA polymerase beta' subunit CH-region and region 2.2 of RNA polymerase sigma factor RpoD/RNA polymerase sigma factor sigA (unknown origin) pre-incubated at 37 degC for 15 mins with enzyme followed by incubation at room temperature for 1 hr by ELISA method
# [8] = tested on: Bacillus subtilis; assay: Growth inhibition of Bacillus subtilis 168 incubated for 16 hrs; format: functional
# [9] = tested on: Staphylococcus aureus; assay: Growth inhibition of Staphylococcus aureus at 200 uM incubated for 16 hrs; format: functional; settings: read-out: GI
compound,measurement,setting,value
COc1cc(OC)c2c(-c3ccc(Cl)cc3)c(C(=O)C(=O)N3CCOCC3)[nH]c2c1,inhibition of growth at 200 µM,[1],37%
same,inhibition of growth at 200 µM,[2],37%
same,inhibition,[3],27%
O=C(C(=O)N1CCOCC1)c1c[nH]c2ccccc12,inhibition of growth at 200 µM,[2],4%
same,growth inhibition (GI),[4],inactive
same,inhibition,[3],39%
CCOC(=O)CNC(=O)C(=O)c1[nH]c2cc(OC)cc(OC)c2c1-c1ccc(Cl)cc1,inhibition of growth at 200 µM,[2],53%
same,growth inhibition (GI),[4],inactive
same,inhibition,[3],42%
O=C(C(=O)N1CCN(Cc2ccccc2)CC1)c1c[nH]c2ccccc12,inhibition of growth at 200 µM,[2],6%
same,inhibition of growth at 200 µM,[4],70%
same,inhibition,[3],21%
O=C(C(=O)N1CCCCC1)c1c[nH]c2ccccc12,inhibition of growth at 200 µM,[2],9%
same,inhibition of growth at 200 µM,[4],12%
same,inhibition,[3],37%
COc1cc(OC)c2c(-c3ccc(Cl)cc3)c[nH]c2c1C(=O)Nc1ccc(C)cc1,inhibition of growth at 200 µM,[2],13%
same,inhibition of growth at 200 µM,[4],13%
COc1cc(OC)c2c(-c3ccc(Br)cc3)c[nH]c2c1C(=O)Nc1ccc(C)cc1,inhibition of growth at 200 µM,[2],12%
same,inhibition of growth at 200 µM,[4],36%
COc1cc(OC)c2c(-c3ccc(Br)cc3)c(C(=O)C(=O)N3CCCC3)[nH]c2c1,growth inhibition (GI),[2],inactive
same,growth inhibition (GI),[4],inactive
same,inhibition,[3],inactive
COc1cc(OC)c2c(C)c(C(=O)C(=O)N3CCN(c4ccccn4)CC3)[nH]c2c1,inhibition of growth at 200 µM,[2],38%
same,inhibition of growth at 200 µM,[4],14%
same,inhibition,[3],48%
COc1cc(OC)c2c(-c3ccc(Cl)cc3)c[nH]c2c1C(=O)C(=O)NNc1ccccc1,inhibition of growth at 200 µM,[2],20%
same,growth inhibition (GI),[4],inactive
same,inhibition,[3],26%
COc1cc(OC)c2c(-c3ccc(Br)cc3)c[nH]c2c1C(=O)C(=O)N1CCCCC1,inhibition of growth at 200 µM,[2],26%
same,inhibition of growth at 200 µM,[4],14%
same,inhibition,[3],32%
COc1cc(OC)c2c(C)c(C(=O)C(=O)N3CCCCC3)[nH]c2c1,growth inhibition (GI),[2],inactive
same,growth inhibition (GI),[4],inactive
same,inhibition,[3],17%
COc1cc(OC)c2c(-c3ccc(Br)cc3)c[nH]c2c1C(=O)C(=O)NNc1ccccc1,inhibition of growth at 200 µM,[2],24%
same,inhibition of growth at 200 µM,[4],10%
same,inhibition,[3],34%
COc1cc(OC)c2c(-c3ccc(Cl)cc3)c[nH]c2c1C(=O)C(=O)Nc1ccc(C)cc1,inhibition of growth at 200 µM,[2],20%
same,growth inhibition (GI),[4],inactive
same,inhibition,[3],37%
COc1cc(OC)c2c(-c3ccc(Cl)cc3)c[nH]c2c1C(=O)C(=O)N1CCCCC1,growth inhibition (GI),[2],inactive
same,growth inhibition (GI),[4],inactive
same,inhibition,[3],inactive
COc1cc(OC)c2c(-c3ccc(Cl)cc3)c[nH]c2c1C(=O)C(=O)Nc1ccccc1,inhibition of growth at 200 µM,[2],23%
same,inhibition of growth at 200 µM,[4],26%
same,inhibition,[3],23%
COc1cc(OC)c2c(-c3ccc(Cl)cc3)c(C(=O)C(=O)N3CCCCC3)[nH]c2c1,inhibition of growth at 200 µM,[2],18%
same,growth inhibition (GI),[4],inactive
same,inhibition,[3],inactive
COc1cc(OC)c2c(-c3ccccc3)c(C(=O)C(=O)N3CCN(c4ccccn4)CC3)oc2c1,inhibition of growth at 200 µM,[2],10%
same,inhibition of growth at 200 µM,[4],3%
same,inhibition,[3],41%
COc1cc(OC)c2c(-c3ccc(Br)cc3)c[nH]c2c1C(=O)C(=O)N1CCN(Cc2ccccc2)CC1,inhibition of growth at 200 µM,[2],6%
same,growth inhibition (GI),[4],inactive
same,inhibition,[3],8%
COc1cc(OC)c2c(C)c(C)[nH]c2c1C(=O)C(=O)N1CCN(c2ccccn2)CC1,inhibition of growth at 200 µM,[2],13%
same,inhibition of growth at 200 µM,[4],12%
same,inhibition,[3],27%
COc1cc(OC)c2c(-c3ccc(Br)cc3)c[nH]c2c1C(=O)C(=O)N1CCOCC1,inhibition of growth at 200 µM,[5],59%
same,GI,[6],>100 µM
same,IC50,[7],33.9 µM
same,growth inhibition (GI),[4],inactive
same,inhibition,[3],31%
COc1cc(OC)c2c(C)c(C)[nH]c2c1C(=O)C(=O)N1CCOCC1,inhibition of growth at 200 µM,[1],42%
same,growth inhibition (GI),[2],inactive
same,inhibition,[3],7%
O=C(C(=O)N1CCN(c2ccccn2)CC1)c1c[nH]c2ccccc12,inhibition of growth at 200 µM,[2],4%
same,inhibition of growth at 200 µM,[4],10%
same,inhibition,[3],27%
COc1cc(OC)c2c(C)c(C(=O)C(=O)N3CCCC3)[nH]c2c1,growth inhibition (GI),[2],inactive
same,growth inhibition (GI),[4],inactive
same,inhibition,[3],44%
COc1cc(OC)c2c(-c3ccc(Br)cc3)c[nH]c2c1C(=O)C(=O)Nc1ccc(C)cc1,inhibition of growth at 200 µM,[2],29%
same,growth inhibition (GI),[4],inactive
COc1cc(OC)c2c(-c3ccc(Cl)cc3)c[nH]c2c1C(=O)NNc1ccccc1,inhibition of growth at 200 µM,[2],21%
same,growth inhibition (GI),[4],inactive
same,inhibition,[3],60%
COc1cc(OC)c2c(-c3ccc(Br)cc3)c(C(=O)C(=O)N3CCCCC3)[nH]c2c1,inhibition of growth at 200 µM,[2],7%
same,inhibition of growth at 200 µM,[4],22%
same,inhibition,[3],39%
COc1cc(OC)c2c(-c3ccccc3)c(C(=O)C(=O)N3CCOCC3)oc2c1,inhibition of growth at 200 µM,[1],70%
same,inhibition of growth at 200 µM,[2],6%
same,IC50,[7],71.6 µM
same,GI,[8],>100 µM
same,inhibition,[3],29%
COc1cc(OC)c2c(C)c(C)[nH]c2c1C(=O)C(=O)N1CCCCC1,inhibition of growth at 200 µM,[1],57%
same,inhibition of growth at 200 µM,[2],24%
same,inhibition,[3],39%
COc1cc(OC)c2c(C)c(C(=O)C(=O)N3CCN(C)CC3)[nH]c2c1,growth inhibition (GI),[2],inactive
same,growth inhibition (GI),[4],inactive
same,inhibition,[3],44%
COc1cc(OC)c2c(-c3ccc(Br)cc3)c[nH]c2c1C(=O)NNc1ccccc1,inhibition of growth at 200 µM,[2],23%
same,growth inhibition (GI),[4],inactive
same,inhibition,[3],44%
COc1cc(OC)c2c(-c3ccc(Cl)cc3)c(C(=O)N3CCOCC3)[nH]c2c1,inhibition of growth at 200 µM,[2],42%
same,growth inhibition (GI),[4],inactive
same,inhibition,[3],inactive
COc1cc(OC)c2c(-c3ccc(Br)cc3)c(C(=O)C(=O)N3CCN(c4ccccn4)CC3)[nH]c2c1,inhibition of growth at 200 µM,[2],38%
same,inhibition of growth at 200 µM,[4],19%
same,inhibition,[3],25%
COc1cc(OC)c2c(C)c(C(=O)C(=O)N3CCOCC3)[nH]c2c1,inhibition of growth at 200 µM,[2],2%
same,inhibition of growth at 200 µM,[4],2%
same,inhibition,[3],33%
COc1cc(OC)c2c(-c3ccc(Cl)cc3)c[nH]c2c1C(=O)C(=O)N1CCOCC1,inhibition of growth at 200 µM,[5],38%
same,growth inhibition (GI),[4],inactive
same,inhibition,[3],inactive
COc1cc(OC)c2c(-c3ccc(Br)cc3)c[nH]c2c1C(=O)Nc1ccccc1,inhibition of growth at 200 µM,[2],13%
same,inhibition of growth at 200 µM,[4],7%
same,inhibition,[3],49%
COc1cc(OC)c2c(C)c(C(=O)C(=O)N3CCN(Cc4ccccc4)CC3)[nH]c2c1,inhibition of growth at 200 µM,[2],16%
same,inhibition of growth at 200 µM,[4],7%
same,inhibition,[3],46%
COc1cc(OC)c2c(-c3ccc(Cl)cc3)c[nH]c2c1C(=O)C(=O)N1CCCC1,inhibition of growth at 200 µM,[2],23%
same,inhibition of growth at 200 µM,[9],60%
same,inhibition,[3],inactive
COc1cc(OC)c2c(-c3ccc(Br)cc3)c[nH]c2c1C(=O)C(=O)Nc1ccccc1,inhibition of growth at 200 µM,[2],33%
same,inhibition of growth at 200 µM,[4],36%
same,inhibition,[3],34%
